Lung fibro prol: blocks proliferation of human lung fibroblasts; LL 47 human lung fibroblast viability, ATP luminescence; hits give low values; viability, % at 10 µM; 1.1% of 85,000 active;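 active means viability at or below 50% in the single dose screen; inactive means viability above 50%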;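 further: compound exposure lasted 72 h before the ATP readout; 100% = median luminescence of untreated cell-only wells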
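Test system: LL 47 human lung fibroblasts / Incubation: 72 h compound exposure at 37 °C after overnight plating / Technique: luminescent ATP detection, CellTiter-Glo / Compound dosing: 0.1% DMSO in all compound wells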
HUVEC inhibit: human endothelial cell proliferation inhibition. HUVEC proliferation, CellTiter-Glo luminescence, 72 h; hits give low values. viability, % at 10 µM (by protocol). 1.1% of 86,000 active. AID 648;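 active means viability at or below 30%; inactive means viability above 30%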;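 further: 100% = median luminescence of DMSO-only cell control wells on each plate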
H69AR inhibit: blocks growth of human H69AR lung tumor cells; viability, % at 10 µM; 6% of 85,000 active; H69AR lung tumor viability, ATP luminescence, 72 h; hits give low values;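 active means viability at or below 40%; inactive means viability above 40%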;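 further: multidrug resistant small cell line overexpressing MRP-1 efflux transporter; 100% = mean luminescence of untreated control wells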
HCT116 bCat-KO: beta-catenin-lacking colon tumor cell growth suppression; viability, % at 10 µM; HCT116 beta-catenin knockout viability, CellTiter-Glo, 60 h; hits give low values; 1.5% of 140,000 active; AID 818;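 active means viability at or under a set limit, the compound median less 4 SD, cut at about 6% in these data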;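 further: 0% = Hyamine 1622 control at 20 µM and 100% = untreated cell control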
HCT116 PTEN-null: suppresses growth of cells with PTEN deletion. HCT116 PTEN-null viability, CellTiter-Glo, 60 h; hits give low values. viability, % at 10 µM. 1.2% of 140,000 active. AID 827;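 active means viability at or below a set limit, 4 SD under the median of all tested compounds, cut at about 3.7% in these data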;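 further: PTEN knockout HCT116 line with beta catenin targeted HCT116 as companion control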
Starred values were filed as active, the others as inactive; nt = no result shown. The sample as a whole holds a higher share of hits than the screen did.

SMILES	Lung fibro prol	HUVEC inhibit	H69AR inhibit	HCT116 bCat-KO	HCT116 PTEN-null
O=C(CCn1c(SCC(=O)NCc2ccco2)nc2ccccc2c1=O)NCCc1ccccc1	102.7	91.0	97.0	91.2	98.7
COc1cccc(NCc2cc3c(C(C)(C)C)nn(-c4ccccc4)c3[nH]c2=O)c1	88.8	101.7	65.8	109.2	98.2
O=C(Nc1ccccc1)c1sc2cc(C(F)(F)F)cnc2c1-c1cccs1	108.8	101.1	86.2	96.1	65.5
COc1cc2c(-c3ccc(O)cc3)nc3c(c(C)nn3-c3ccccc3)c2cc1OC	nt	nt	nt	1.0*	1.2*
CCn1ncc(CNC(=O)C2(C)CC2(Cl)Cl)c1C (stereo not drawn)	nt	nt	nt	91.1	101.6
CCSc1nc2ccccc2n1C(=O)/C=C/c1ccc(OC)c(OC)c1	nt	nt	nt	5.4*	4.8
C[N+](C)(C)CCOP(=O)(O)OP(=O)([O-])OC[C@H]1O[C@@H](n2ccc(N)nc2=O)[C@H](O)[C@@H]1O	92.4	99.7	100.3	96.8	95.9
[O-][n+]1onc2c1CCc1nnc(-c3ccccc3)cc1-2	89.5	105.0	35.5*	72.5	69.7
Cc1cccc(N(C)C(=O)c2cc3cc4ccc(C)cc4nc3o2)c1	67.7	60.4	18.6*	40.1	41.9
Cc1cnc(NC(=O)c2ccc(-c3nc4ccccc4s3)o2)s1	102.8	91.3	28.3*	99.1	90.1
CC1CCc2cc(F)ccc2N1C(=O)CSc1nnc2c3ccccc3n(C)c2n1 (stereo not drawn)	nt	nt	nt	84.0	87.6
N#Cc1c(SCC(=O)Nc2nccs2)nc2c(c1-c1ccco1)CCCC2	98.4	97.7	22.7*	90.4	99.0
COc1ccc2cc(CN(CC3COCCO3)S(=O)(=O)c3c(C)cc(C)cc3C)c(=O)[nH]c2c1 (stereo not drawn)	nt	nt	nt	84.9	93.8
CN1CCN(CC(=O)N2CCn3c4c(c5cc(C6CCCCC6)ccc53)CCCC42)CC1 (stereo not drawn)	1.9*	2.7*	1.1*	1.3*	1.6*
COCCCNCCCOc1ccc(Cl)cc1C(C)(C)C	nt	nt	nt	4.0*	3.1*
CCCCc1nc2sc3c(SCC(=O)NCc4ccco4)ncnc3c2c2c1CCC2	46.7*	56.5	31.8*	14.1	36.2
Cc1nn(C)c(C(=O)NNC(=S)NCC(C)C)c1Cl	nt	nt	nt	104.9	100.0
Cc1ccccc1NC(=O)/C=C/c1ccc([N+](=O)[O-])s1	nt	nt	nt	2.0*	1.4*
O=C1C(Cl)=C(NCC2CCCO2)C(=O)N1CCc1ccccc1 (stereo not drawn)	110.0	90.7	88.1	86.7	94.6
N#Cc1nc(-c2ccc(OCc3ccccc3)cc2)oc1N1CCC(C(N)=O)CC1	79.7	28.6*	37.0*	92.4	102.1
Cc1ccc(-n2nnnc2CSc2nnc(-c3ccc(O)cc3)o2)cc1	nt	nt	nt	85.8	88.9
CCN(CC)c1ccc(NC(=O)c2cccc(OC)c2)c(C)c1	72.2	55.3	18.7*	19.6	23.2
CSC(=NC#N)N1CCN(c2ccc(Cl)cc2)CC1	nt	nt	nt	85.1	87.2
COc1cc(-c2nc3cnccn3c2Nc2ccc(C(C)C)cc2)ccc1O	45.5*	3.2*	0.5*	54.8	55.0
Cc1ccc(-c2nc(NC(=O)c3nn(C)cc3[N+](=O)[O-])sc2C)cc1	nt	nt	nt	1.4*	1.4*
SMILES	Lung fibro prol	HUVEC inhibit	H69AR inhibit	HCT116 bCat-KO	HCT116 PTEN-null
COc1ccc(CCNC(=O)Cn2cc(C(F)(F)F)cc(Cl)c2=O)cc1OC	nt	nt	nt	91.5	97.4
CC(=O)N1CCN(c2ccccc2NC(=O)COc2ccc(Cl)cc2Cl)CC1	84.1	92.2	56.8	77.9	61.3
Cc1ccc(C(O)(C(=O)NNc2ccc3ccccc3n2)c2ccc(C)cc2)cc1	nt	nt	nt	10.5	13.2
N#Cc1nc(COc2ccccc2)oc1NCCN1CCOCC1	nt	nt	nt	101.8	88.0
CCCNC(=O)c1cccc(C(F)(F)F)c1	nt	nt	nt	98.1	97.5
O=C(CNc1cc(S(=O)(=O)N2CCCC2)ccc1OCC(F)(F)F)Nc1ccc(SC(F)F)cc1	nt	nt	nt	42.7	44.9
Cc1cc(NC(=O)COC(=O)C(Nc2ccc(C(F)(F)F)cc2Cl)C(C)C)no1 (stereo not drawn)	92.2	13.2*	75.0	62.4	51.2
O=C(NCc1cccnc1)/C(=C/c1ccc(-c2cccc(C(F)(F)F)c2)o1)NC(=O)c1ccccc1	nt	nt	nt	40.8	32.3
Cc1ccc(S(=O)(=O)CC#CCOC(=O)c2ccc([N+](=O)[O-])cc2)cc1	42.6*	42.6	1.6*	71.3	91.9
N#CC1=C2SCN(Cc3ccco3)CN2C(=O)CC1c1ccccc1F (stereo not drawn)	90.8	95.6	40.0*	99.9	93.7
O=C(/C=C/c1cnc2ccccc2n1)NC12CC3CC(CC(C3)C1)C2	nt	nt	nt	87.8	86.9
